Measurements as given in ChEMBL document CHEMBL3120083, “Discovery of N-[4-[6-tert-butyl-5-methoxy-8-(6-methoxy-2-oxo-1H-pyridin-3-yl)-3-quinolyl]phenyl]methanesulfonamide (RG7109), a potent inhibitor of the hepatitis C virus NS5B polymerase” (J Med Chem, 2014).
Converted amounts (≈) assume the structure as drawn. One block for each molecule: values may come before it.

Experiments:
[1] = tested on: Hepatocyte; test: Intrinsic clearance in rat hepatocytes assessed per 10^6 cells; format: ADME, cell-based
Outline: (§1)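 Suspended hepatocytes (about 1.0×10^6 cells/mL) in Williams' medium E with glutamine, antibiotics, insulin, dexamethasone and 10% FCS, 37 °C, 5% CO2, shaken at 900 rpm. Compound at 0.1–10.0 μM. Stopped with methanol plus internal standard at 2–180 min. Parent remaining by LC/MS/MS peak area ratio, in duplicate.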

[2] = tested on: Hepatocyte; test: Intrinsic clearance in human hepatocytes assessed per 10^6 cells; format: ADME, cell-based; outline: as §1
[3] = tested on: Hepatitis C virus; test: Antiviral activity against Hepatitis C virus genotype 1b Con1 infected in human 2209-23 cells after 72 hrs by luciferase reporter gene assay; format: functional, organism-based, Hepacivirus hominis; conditions: isolate Con1, 2209-23, 72 h
Outline: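 Stable GT-1b Con1 subgenomic replicon cell line expressing a renilla luciferase reporter, used as the readout of inhibition. EC50 from luciferase signal, n 2.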

[4] = tested on: Hepatitis C virus; test: Antiviral activity against Hepatitis C virus genotype 1a H77 infected in human 2209-23 cells after 72 hrs by luciferase reporter gene assay; format: functional, organism-based, Hepacivirus hominis; conditions: genotype 1a H77, 2209-23, 72 h
[5] = Thermodynamic solubility of the compound; format: physicochemical; conditions: read-out: Therm_solubility
[6] = tested on: Hepatitis C virus; test: Ratio of EC50 for Hepatitis C virus genotype 1b Con1 in presence of human serum to EC50 for Hepatitis C virus genotype 1b Con1; format: functional, Hepacivirus hominis, isolate Con1
[7] = tested on: Hepatitis C virus; test: Antiviral activity against Hepatitis C virus genotype 1b Con1 infected in human 2209-23 cells after 72 hrs by luciferase reporter gene assay in presence of 40% human serum; format: functional, organism-based, Hepacivirus hominis; conditions: isolate Con1, 2209-23, 72 h
[8] = Ratio of EC50 for Hepatitis C virus genotype 1a H77 to EC50 for Hepatitis C virus genotype 1b Con1; format: functional
[9] = tested on: Hepatitis C virus; test: Ratio of EC50 for Hepatitis C virus genotype 1a H77 in presence of human serum to EC50 for Hepatitis C virus genotype 1a H77; format: functional, Hepacivirus hominis
[10] = tested on: Hepatitis C virus; test: Antiviral activity against Hepatitis C virus genotype 1a H77 infected in human 2209-23 cells after 72 hrs by luciferase reporter gene assay in presence of 40% human serum; format: functional, organism-based, Hepacivirus hominis; conditions: genotype 1a H77, 2209-23, 72 h
[11] = Inhibition of N-terminal 6xHis-tagged Hepatitis C virus genotype 1b Con1 NS5B polymerase containing 21-amino acid deletion at C-terminus expressed in Escherichia coli using radiolabeled UTP as substrate after 2 hrs by scintillation counting analysis; set-up: species or system Hepatitis C virus (isolate Con1)
Outline: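 GT-1b Con1 NS5B polymerase (NS5B570n-Con1) activity assay run with RNA template at 3 nM and enzyme at 3 nM. IC50 reported in nM.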

Structure (SMILES): COc1c(C2(C(F)F)CC2)cc(-n2ccc(=O)[nH]c2=O)c2ncc(-c3ccc(NS(C)(=O)=O)cc3)cc12
CLH [1]: 1.7 uL/min/10^6 cells
CLH [2]: 0.1 uL/min/10^6 cells
EC50 [3]: 16 nM
EC50 [4]: 95 nM

Structure (SMILES): COc1c(C(C)(C)C)cc(-c2ccc(C)[nH]c2=O)c2ncc(CCCCNS(C)(=O)=O)cc12
solubility thermodynamic [5]: 168 µg/mL (≈ 356 µM)
EC50 [4]: > 1000 nM

Structure (SMILES): COc1c(C(C)(C)C)cc(-n2ccc(=O)[nH]c2=O)c2ncc(-c3ccc(NS(C)(=O)=O)cc3)cc12
CLH [1]: 20 uL/min/10^6 cells
Ratio EC50 [6]: 1.7
EC50 [7]: 5.6 nM
EC90 [7]: 29 nM
Ratio EC50 [8]: 2.2
CLH [2]: 7.9 uL/min/10^6 cells
EC50 [3]: 3.2 nM
Ratio EC50 [9]: 1.7
EC50 [10]: 16 nM
EC90 [10]: 123 nM
EC50 [4]: 7.2 nM

Structure (SMILES): COc1c(C(F)(F)F)cc(-n2ccc(=O)[nH]c2=O)c2ncc(-c3ccc(NS(C)(=O)=O)cc3)cc12
CLH [1]: 1.8 uL/min/10^6 cells
CLH [2]: 1.5 uL/min/10^6 cells
EC50 [3]: 57 nM
EC50 [4]: 821 nM

Structure (SMILES): COc1c(C(C)(C)C)cc(N2CCC(=O)NC2=O)c2ncc(-c3ccc(NS(C)(=O)=O)cc3)cc12
Ratio EC50 [6]: 1.7
EC50 [7]: 3.5 nM
EC90 [7]: 20 nM
Ratio EC50 [8]: 1.4
EC50 [3]: 3.2 nM
Ratio EC50 [9]: 1.7
EC50 [10]: 10 nM
EC90 [10]: 48 nM
EC50 [4]: 4.6 nM

Structure (SMILES): COc1c(C(C)(C)C)cc(-c2cn(C)c(=O)[nH]c2=O)c2ncc(-c3ccc(NS(C)(=O)=O)cc3)cc12
EC50 [3]: 1.5 nM
EC50 [4]: 3 nM

Structure (SMILES): CC(C)(C)c1cc(-c2cc(F)c[nH]c2=O)c2ncc(-c3ccc(NS(C)(=O)=O)cc3)cc2c1
EC50 [3]: 16 nM
EC50 [4]: 25 nM

Results, then the molecule that gave them:

EC50 [3]: 12 nM
EC50 [4]: 83 nM
Structure (SMILES): COc1c(C(C)(C)C)cc(-n2ccc(=O)[nH]c2=O)c2ccc(-c3ccc(NS(C)(=O)=O)cc3)nc12

EC50 [3]: 3.5 nM
EC50 [4]: 3.8 nM
Structure (SMILES): COc1c(C(C)(C)C)cc(-c2cc(F)c[nH]c2=O)c2ncc(-c3ccc(NS(C)(=O)=O)cc3)cc12

IC50 [11]: 625 nM
solubility thermodynamic [5]: 66 µg/mL (≈ 137 µM)
EC50 [4]: > 1000 nM
Structure (SMILES): Cc1ccc(-c2cc(C(C)(C)C)cc3cc(N4CCCC(CNS(C)(=O)=O)C4)cnc23)c(=O)[nH]1 (stereo not drawn)

EC50 [3]: 2 nM
EC50 [4]: 4.2 nM
Structure (SMILES): COc1c(C(C)(C)C)cc(-c2ccc(C)[nH]c2=O)c2ncc(-c3ccc(NS(C)(=O)=O)cc3)cc12
